The values below come from ChEMBL document CHEMBL3272326, “Antitumor septacidin analogues” (J Med Chem, 1977).

The term ΔTm denotes the shift of the melting midpoint relative to a reference. Broadly, the T/C is the ratio of treated to control.

In data set [1] the test system is L1210. Nature of the data set: Inhibition of RNA synthesis in mouse L1210 cells after 3 hrs by [3H]uridine incorporation assay. It is filed as functional. The conditions noted are these: L1210, 3 h, read-out: ED50 (the source's name). The method, boiled down: (§1)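 Cultured lymphoid leukemia L1210 cells; nucleic acid synthesis inhibition measured by a previously reported procedure, modified by adding 1% Me2SO for solubility.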

The test system of data set [2] is L1210. Nature of the data set: Cytotoxicity against mouse L1210 cells. To be noted: read-out: I50. It is filed as functional, cell-based.
The next data set deals with Calf thymus DNA. In words: Binding affinity to calf thymus helical DNA assessed as change in melting temperature by […] analysis. The data set is classed as nucleic-acid assay. The conditions noted are these: Bos taurus. The method, boiled down: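 Helix–coil transition temperature shift of isolated helical DNA in solution. Modified procedure: 0.010 M phosphate buffer with 10⁻⁵ M EDTA, pH 7.0, plus 5% Me2SO to solubilize compound.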

The subject of data set [3] is P388 (Mus musculus). In words: Antitumor activity against mouse P388 cells allografted in mouse assessed as optimum dose administered qd from day 1 to 9.
For data set [4], the system named is L1210. Nature of the data set: Inhibition of DNA synthesis in mouse L1210 cells after 3 hrs by [3H]thymidine incorporation assay. To be noted: L1210, 3 h, read-out: ED50 (the source's name). It is filed as functional. In outline: as §1
Data set [5] has as its system P388 (Mus musculus). Nature of the data set: Antitumor activity against mouse P388 cells allografted in mouse assessed as tumor growth inhibition at optimum dose administered qd from day 1 to 9 relative to control.
Data set [6] relates to Salmonella typhimurium. Nature of the data set: Mutagenicity in Salmonella typhimurium TA1535 by Ames test in presence of S9 fraction. The conditions noted are these: salmonella enterica subsp. enterica serovar typhimurium. The data set is classed as toxicity, organism-based. The method, boiled down:
(§2)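 Salmonella plate mutagenicity test; compounds tested at levels up to 1 μmol per plate.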
On the technique in general: In the Ames test, an excess of revertant colonies over the control signals mutagenicity.

The test system of data set [7] is Salmonella typhimurium. In words: Mutagenicity in Salmonella typhimurium TA1538 by Ames test in presence of S9 fraction. The data set is classed as toxicity, organism-based. The conditions noted are these: salmonella enterica subsp. enterica serovar typhimurium. In outline:
as §2

Data set [8] relates to Salmonella typhimurium. Nature of the data set: Mutagenicity in Salmonella typhimurium TA1538 by Ames test. To be noted: salmonella enterica subsp. enterica serovar typhimurium. It is filed as toxicity, organism-based. In outline: as §2
Data set [9] deals with Salmonella typhimurium. Nature of the data set: Mutagenicity in Salmonella typhimurium TA1536 by Ames test. It is filed as toxicity, organism-based. The conditions noted are these: salmonella enterica subsp. enterica serovar typhimurium. The method, boiled down: as §2
The test system of data set [10] is Salmonella typhimurium. Nature of the data set: Mutagenicity in Salmonella typhimurium TA1537 by Ames test in presence of S9 fraction. The conditions noted are these: salmonella enterica subsp. enterica serovar typhimurium. The data set is classed as toxicity, organism-based. The method, boiled down:
as §2

Data set [11] deals with Salmonella typhimurium. In words: Mutagenicity in Salmonella typhimurium TA1536 by Ames test in presence of S9 fraction. The data set is classed as toxicity, organism-based. To be noted: salmonella enterica subsp. enterica serovar typhimurium. The method, boiled down: as §2
In data set [12] the test system is Salmonella typhimurium. Nature of the data set: Mutagenicity in Salmonella typhimurium TA1535 by Ames test. It is filed as toxicity, organism-based. To be noted: salmonella enterica subsp. enterica serovar typhimurium. In outline: as §2
Data set [13] concerns Salmonella typhimurium. In words: Mutagenicity in Salmonella typhimurium TA1537 by Ames test. It is filed as toxicity, organism-based. The conditions noted are these: salmonella enterica subsp. enterica serovar typhimurium. The method, boiled down: as §2

Take `COc1cccc2c1C(=O)c1c(O)c3c(c(O)c1C2=O)C[C@@](O)(C(=O)CO)C[C@@H]3O[C@H]1C[C@H](N)[C@H](O)[C@H](C)O1` [DOXORUBICIN]: the EC50 in the data set with L1210 [1] was 0.67 µM; with L1210 [4], 1.5 µM. The IC50 in the data set on L1210 [2] was 0.032 µM. Besides, the ΔTm in the data set on Calf thymus DNA was 13.6 °C. In addition, the Activity with P388 (Mus musculus) [3] was 1 mg/kg. The T/C with P388 (Mus musculus) [5] stood at 193%.
Take `CC(C)CCCCCCCCCCCCC(=O)N[C@@H]1[C@@H](O)[C@H](O)[C@@H](Nc2ncnc3[nH]cnc23)O[C@H]1C`: the Activity result in the data set with Salmonella typhimurium [6], with Salmonella typhimurium [7], in the data set with Salmonella typhimurium [8], with Salmonella typhimurium [9], in the data set on Salmonella typhimurium [10] and with Salmonella typhimurium [11] was “Non-toxic” throughout. For the same compound, the Activity entry was “Non-toxic” in the data set on Salmonella typhimurium [12], 0.5 mg/kg in the data set with P388 (Mus musculus) [3] and “Non-toxic” with Salmonella typhimurium [13]. In addition, the EC50 in the data set with L1210 [1] and with L1210 [4] was greater than 1000 µM in each case. The IC50 with L1210 [2] was greater than 100 µM. Moreover, the ΔTm in the data set with Calf thymus DNA stood at 0.5 °C. For the same compound, the T/C in the data set with P388 (Mus musculus) [5] is less than 125%.
Consider `CC(C)CCCCCCCCCCCCC(=O)NCC(=O)N[C@@H]1[C@@H](O)[C@H](O)[C@@H](Nc2ncnc3[nH]cnc23)O[C@H]1C(O)CO` (stereo partly specified), for which the values for the EC50 with L1210 [1] and in the data set with L1210 [4] were 1 µM and 0.4 µM, respectively. Also, the IC50 in the data set on L1210 [2] is greater than 5 µM. Moreover, in the data set on P388 (Mus musculus) [3], the Activity stood at 0.5 mg/kg. In addition, the T/C in the data set on P388 (Mus musculus) [5] is listed as 154%.
For the compound `CCOCCC(=O)NCC(=O)N[C@@H]1[C@@H](O)[C@H](O)[C@@H](Nc2ncnc3[nH]cnc23)O[C@H]1CO`, the EC50 in the data set with L1210 [1] and in the data set on L1210 [4] was greater than 1000 µM in each case. Besides, in the data set on L1210 [2], the IC50 is greater than 500 µM. The ΔTm with Calf thymus DNA amounted to 0.4 °C. For the same compound, the Activity in the data set on P388 (Mus musculus) [3] came to 3.1 mg/kg. For the same compound, the T/C in the data set on P388 (Mus musculus) [5] is less than 125%.
As to `CC(C)CCCCCCCCCCCCC(=O)NCC(=O)N[C@@H]1[C@@H](O)[C@H](O)[C@@H](Nc2ncnc3[nH]cnc23)O[C@H]1C`, the EC50 in the data set with L1210 [1] was found to be 1.1 µM; in the data set with L1210 [4], 1.8 µM. Further, in the data set on L1210 [2], the IC50 was greater than 20 µM. The ΔTm in the data set with Calf thymus DNA is 0.6 °C. Besides, the Activity with P388 (Mus musculus) [3] amounted to 1 mg/kg. For the same compound, in the data set on P388 (Mus musculus) [5], the T/C is 160%.
With `CCCCCCCCCCCCCCCCC(NC(C)=O)C(=O)N[C@@H]1[C@@H](O)[C@H](O)[C@@H](Nc2ncnc3[nH]cnc23)O[C@H]1C` (stereo partly specified), the EC50 in the data set with L1210 [1] and in the data set with L1210 [4] was greater than 1000 µM in each case.
On to `CCCCCCCCCCCC(=O)NCC(=O)N[C@@H]1[C@@H](O)[C@H](O)[C@@H](Nc2ncnc3[nH]cnc23)O[C@H]1CO`, for which the Activity entry in the data set with Salmonella typhimurium [6], with Salmonella typhimurium [7], with Salmonella typhimurium [8], with Salmonella typhimurium [9], in the data set on Salmonella typhimurium [10] and in the data set with Salmonella typhimurium [11] was “Non-toxic” each time. Further, the Activity result with Salmonella typhimurium [12] was “Non-toxic”; in the data set with P388 (Mus musculus) [3], 1 mg/kg; in the data set on Salmonella typhimurium [13] it was “Non-toxic”. Further, the EC50 was determined as 5.5 µM in the data set on L1210 [1] and 20 µM in the data set on L1210 [4]. Also, the IC50 in the data set with L1210 [2] worked out at 3 µM. Besides, in the data set with Calf thymus DNA, the ΔTm was 0.5 °C. Moreover, the T/C in the data set with P388 (Mus musculus) [5] came to 133%.
Consider `CCCCCC(=O)NCC(=O)N[C@@H]1[C@@H](O)[C@H](O)[C@@H](Nc2ncnc3[nH]cnc23)O[C@H]1C`, for which the Activity entry with Salmonella typhimurium [6], with Salmonella typhimurium [7], with Salmonella typhimurium [8], in the data set with Salmonella typhimurium [9], in the data set with Salmonella typhimurium [10] and in the data set on Salmonella typhimurium [11] was “Non-toxic” throughout. Further, the Activity result in the data set on Salmonella typhimurium [12] was “Non-toxic”; with P388 (Mus musculus) [3], 0.5 mg/kg; in the data set on Salmonella typhimurium [13], “Non-toxic”. Moreover, the EC50 in the data set on L1210 [1] and with L1210 [4] was greater than 1000 µM in each case. Also, the IC50 in the data set with L1210 [2] worked out at 250 µM. Also, the T/C with P388 (Mus musculus) [5] is less than 125%.
`CC(C)CCCCCCCCCCCCC(=O)NCC(=O)N[C@@H]1[C@@H](O)[C@H](O)[C@@H](Nc2ncnc3[nH]cnc23)O[C@H]1CO`: the Activity result with Salmonella typhimurium [6], in the data set on Salmonella typhimurium [7], with Salmonella typhimurium [8], in the data set with Salmonella typhimurium [9], in the data set with Salmonella typhimurium [10] and with Salmonella typhimurium [11] was “Non-toxic” in each case. Also, the Activity entry in the data set with Salmonella typhimurium [12] is “Non-toxic”; with P388 (Mus musculus) [3] it was 0.5 mg/kg; in the data set with Salmonella typhimurium [13] it was “Non-toxic”. The EC50 in the data set with L1210 [1] was 0.69 µM; in the data set with L1210 [4] it was 1.6 µM. Also, the IC50 in the data set with L1210 [2] is greater than 10 µM. Besides, in the data set with Calf thymus DNA, the ΔTm turned out to be 1.7 °C. Further, in the data set with P388 (Mus musculus) [5], the T/C is given as 149%.
`CCCCCCCCCCCC(=O)NCC(=O)N[C@@H]1[C@@H](O)[C@H](O)[C@@H](Nc2ncnc3[nH]cnc23)O[C@H]1C`: the EC50 in the data set on L1210 [1] was 18 µM; in the data set with L1210 [4], 29 µM. In the data set with L1210 [2], the IC50 is greater than 10 µM. In addition, the Activity in the data set on P388 (Mus musculus) [3] was determined as 1 mg/kg. For the same compound, in the data set with P388 (Mus musculus) [5], the T/C is listed as 137%.
The matching figures for `CCOCCC(=O)NCC(=O)N[C@@H]1[C@@H](O)[C@H](O)[C@@H](Nc2ncnc3[nH]cnc23)O[C@H]1C`: greater than 1000 µM, greater than 1000 µM, greater than 500 µM, 3.1 mg/kg and less than 125%.
On to `CCCCCCCCCCCCCCCC(=O)NCC(=O)N[C@@H]1[C@@H](O)[C@H](O)[C@@H](Nc2ncnc3[nH]cnc23)O[C@H]1CO`, for which the results for the EC50 in the data set on L1210 [1] and in the data set with L1210 [4] were 1.6 µM and 2.5 µM, respectively. Also, in the data set on L1210 [2], the IC50 is greater than 100 µM. In the data set on Calf thymus DNA, the ΔTm worked out at 3.6 °C. The Activity with P388 (Mus musculus) [3] came out at 0.5 mg/kg. Moreover, in the data set with P388 (Mus musculus) [5], the T/C is 136%.
